The values that follow come from ChEMBL document CHEMBL1135766, “Synthesis of conformationally constrained analogues of linezolid: structure-activity relationship (SAR) studies on selected novel tricyclic oxazolidinones” (2002).

Test [1] deals with Enterococcus faecalis. The experiment in a line: In vitro antibacterial activity against Enterococcus faecalis ATCC 29212 (E. f. 034) vancomycin sensitive. The test is classed as functional. The essentials:
(§1)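 Broth microdilution MIC per NCCLS guidelines in Mueller Hinton medium. Doubling dilutions from 256 to 1 μg/mL, inoculum (1–5) × 10⁵ CFU/mL, incubated overnight in ambient air at 35 °C. MIC is the lowest concentration giving complete growth inhibition. Linezolid and vancomycin served as controls.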

For test [2], the system named is Staphylococcus aureus. Kind of test: In vitro antibacterial activity against methicillin resistant Staphylococcus aureus ATCC 33591 (S. a. 019). It is filed as functional. The essentials:
as §1

Test [3] relates to Staphylococcus aureus. The experiment in a line: In vitro antibacterial activity against Staphylococcus aureus ATCC 29213 (S. a. 035). It is filed as functional. In a few lines:
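Broth microdilution per NCCLS guidelines in Mueller Hinton medium. Doubling dilutions 256–1 μg/mL; inoculum (1–5) × 10⁵ CFU/mL; plates incubated overnight at 35 °C in ambient air. MIC read as the lowest concentration giving complete growth inhibition. Linezolid and vancomycin served as controls.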

Another test deals with Enterococcus faecium. Kind of test: In vitro antibacterial activity against Enterococcus faecium ATCC 12202 (E.fm 154) vancomycin resistant. The test is classed as functional, enterococcus fecium. In a few lines:
as §1

The test system of test [4] is Staphylococcus aureus. The experiment in a line: In vitro antibacterial activity against Staphylococcus aureus ATCC 49951 (S. a. 213). It is filed as functional. In a few lines: as §1
In test [5] the test system is Enterococcus faecalis. Kind of test: In vitro antibacterial activity against Enterococcus faecalis NCTC 12201 (E. f. 153) vancomycin resistant. The test is classed as functional. The essentials: as §1

≈ marks a conversion by molar mass, not a printed value.

In the case of `CCOC(=O)NC[C@H]1CN(c2cc(F)c3c(c2)OC[C@@H]2CCCN32)C(=O)O1`, the MIC against Enterococcus faecalis [1], in the test with Staphylococcus aureus [2], in the test with Staphylococcus aureus [3], in the test with Enterococcus faecium, against Staphylococcus aureus [4] and in the test with Enterococcus faecalis [5] was 8 µg/mL (≈ 21.1 µM) throughout.
Take `O=C1O[C@@H](C/N=C(/S)N2CCOCC2)CN1c1cc(F)c2c(c1)OC[C@@H]1CCCN21`: the MIC in the test on Enterococcus faecalis [1], with Staphylococcus aureus [2], against Staphylococcus aureus [3], in the test on Enterococcus faecium, with Staphylococcus aureus [4] and with Enterococcus faecalis [5] was 16 µg/mL (≈ 36.7 µM) each time.
With `CCCCC(=O)NC[C@H]1CN(c2cc(F)c3c(c2)OC[C@@H]2CCCN32)C(=O)O1`, the MIC (in general, the least concentration at which growth counts as inhibited) in the test with Enterococcus faecalis [1] turned out to be 16 µg/mL (≈ 40.9 µM); in the test on Staphylococcus aureus [2], 8 µg/mL (≈ 20.4 µM); in the test on Staphylococcus aureus [3] it was 16 µg/mL (≈ 40.9 µM); against Enterococcus faecium it was 32 µg/mL (≈ 81.7 µM); against Staphylococcus aureus [4], 16 µg/mL (≈ 40.9 µM); against Enterococcus faecalis [5] it was 16 µg/mL (≈ 40.9 µM).
On to `O=CNC[C@H]1CN(c2cc(F)c3c(c2)OC[C@@H]2CCCN32)C(=O)O1`, for which the MIC in the test with Enterococcus faecalis [1] is 4 µg/mL (≈ 11.9 µM); with Staphylococcus aureus [2] it was 4 µg/mL (≈ 11.9 µM); in the test on Staphylococcus aureus [3] it was 8 µg/mL (≈ 23.9 µM); against Enterococcus faecium, 8 µg/mL (≈ 23.9 µM); in the test on Staphylococcus aureus [4] it was 4 µg/mL (≈ 11.9 µM); against Enterococcus faecalis [5] it was 4 µg/mL (≈ 11.9 µM).
Regarding `O=CNC[C@H]1CN(c2ccc3c(c2)OC[C@@H]2CCCN32)C(=O)O1`, the MIC was determined as 16 µg/mL (≈ 50.4 µM) in the test with Enterococcus faecalis [1]; 4 µg/mL (≈ 12.6 µM) with Staphylococcus aureus [2]; 8 µg/mL (≈ 25.2 µM) against Staphylococcus aureus [3]; 16 µg/mL (≈ 50.4 µM) with Enterococcus faecium; 16 µg/mL (≈ 50.4 µM) against Enterococcus faecalis [5].
Turning to `O=C(CC(F)(F)F)NC[C@H]1CN(c2cc(F)c3c(c2)OC[C@@H]2CCCN32)C(=O)O1`, the MIC is 4 µg/mL (≈ 9.58 µM) against Enterococcus faecalis [1]; 4 µg/mL (≈ 9.58 µM) against Staphylococcus aureus [2]; 8 µg/mL (≈ 19.2 µM) in the test with Staphylococcus aureus [3]; 4 µg/mL (≈ 9.58 µM) in the test on Enterococcus faecium; 8 µg/mL (≈ 19.2 µM) against Staphylococcus aureus [4]; 4 µg/mL (≈ 9.58 µM) against Enterococcus faecalis [5].
Take `N=C(S)NC[C@H]1CN(c2cc(F)c3c(c2)OC[C@@H]2CCCN32)C(=O)O1`: the minimum inhibitory concentration (MIC) in the test on Enterococcus faecalis [1] worked out at 1 µg/mL (≈ 2.73 µM); against Staphylococcus aureus [2], 0.5 µg/mL (≈ 1.36 µM); against Staphylococcus aureus [3], 0.5 µg/mL (≈ 1.36 µM); in the test on Enterococcus faecium, 1 µg/mL (≈ 2.73 µM); against Staphylococcus aureus [4], 0.5 µg/mL (≈ 1.36 µM); in the test on Enterococcus faecalis [5], 1 µg/mL (≈ 2.73 µM).
With `CC(=O)NC[C@H]1CN(c2ccc3c(c2)OC[C@@H]2CCCN32)C(=O)O1`, the minimal inhibitory concentration (MIC) in the test with Enterococcus faecalis [1] amounted to 16 µg/mL (≈ 48.3 µM); against Staphylococcus aureus [2] it was 4 µg/mL (≈ 12.1 µM); in the test on Staphylococcus aureus [3], 8 µg/mL (≈ 24.1 µM); with Enterococcus faecium, 16 µg/mL (≈ 48.3 µM); in the test on Staphylococcus aureus [4], 4 µg/mL (≈ 12.1 µM); in the test with Enterococcus faecalis [5] it was 16 µg/mL (≈ 48.3 µM).
Take `C=CC(=O)NC[C@H]1CN(c2ccc3c(c2)OC[C@@H]2CCCN32)C(=O)O1`: the MIC in the test with Enterococcus faecalis [1] came out at 8 µg/mL (≈ 23.3 µM); against Staphylococcus aureus [2], 4 µg/mL (≈ 11.6 µM); against Staphylococcus aureus [3] it was 8 µg/mL (≈ 23.3 µM); in the test with Enterococcus faecium, 8 µg/mL (≈ 23.3 µM); against Enterococcus faecalis [5] it was 8 µg/mL (≈ 23.3 µM).
`CCCCCC(=O)NC[C@H]1CN(c2cc(F)c3c(c2)OC[C@@H]2CCCN32)C(=O)O1`: the minimal inhibitory concentration (MIC) is 32 µg/mL (≈ 78.9 µM) against Enterococcus faecalis [1]; 16 µg/mL (≈ 39.5 µM) in the test on Staphylococcus aureus [2]; 32 µg/mL (≈ 78.9 µM) with Staphylococcus aureus [3]; 32 µg/mL (≈ 78.9 µM) in the test with Enterococcus faecium; 32 µg/mL (≈ 78.9 µM) in the test with Staphylococcus aureus [4]; 32 µg/mL (≈ 78.9 µM) with Enterococcus faecalis [5].
`CCCC/C(S)=N\C[C@H]1CN(c2cc(F)c3c(c2)OC[C@@H]2CCCN32)C(=O)O1`: the MIC amounted to 2 µg/mL (≈ 4.91 µM) with Enterococcus faecalis [1]; 2 µg/mL (≈ 4.91 µM) in the test with Staphylococcus aureus [2]; 4 µg/mL (≈ 9.82 µM) with Staphylococcus aureus [3]; 2 µg/mL (≈ 4.91 µM) in the test on Enterococcus faecium; 2 µg/mL (≈ 4.91 µM) with Staphylococcus aureus [4]; 2 µg/mL (≈ 4.91 µM) in the test on Enterococcus faecalis [5].
Regarding `CCCCCCC(=O)NC[C@H]1CN(c2cc(F)c3c(c2)OC[C@@H]2CCCN32)C(=O)O1`, the MIC against Enterococcus faecalis [1], against Staphylococcus aureus [2], against Staphylococcus aureus [3], against Enterococcus faecium, with Staphylococcus aureus [4] and against Enterococcus faecalis [5] was 32 µg/mL (≈ 76.3 µM) each time.
For `CC(C)C(=O)NC[C@H]1CN(c2ccc3c(c2)OC[C@@H]2CCCN32)C(=O)O1`, the MIC against Enterococcus faecalis [1] was determined as 32 µg/mL (≈ 89 µM); with Staphylococcus aureus [2], 8 µg/mL (≈ 22.3 µM); in the test with Staphylococcus aureus [3] it was 16 µg/mL (≈ 44.5 µM); in the test with Enterococcus faecium, 32 µg/mL (≈ 89 µM); with Enterococcus faecalis [5], 32 µg/mL (≈ 89 µM).
